Broadly, the IC50 is the concentration that gives 50% inhibition. Read a low IC50 as greater potency in that assay.

Data on one compound can be found in ChEMBL document CHEMBL2440054, “Largazole Arrests Cell Cycle at G1 Phase and Triggers Proteasomal Degradation of E2F1 in Lung Cancer Cells” (ACS Med Chem Lett, 2013).

The test system of test [1] is NCI-H460. Description: Growth inhibition of human NCI-H460 cells at 0.1 uM after 24 to 48 hrs by trypan blue exclusion assay. Format: functional, cell-based. Summed up:
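Cells treated with largazole for indicated times. Viability evaluated by trypan blue exclusion.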

Test [2] concerns NCI-H460. As to the kind of experiment: Cell cycle arrest in human NCI-H460 cells assessed as accumulation at S phase at 0.1 uM after 24 hrs by propidium iodide staining-based flow cytometric analysis (reference value: 31.6%). The class given is functional. (Flow cytometry measures light scatter and fluorescence of single cells or particles in a stream.)
Test [3] concerns the target Transcription factor E2F1 (Homo sapiens) (UniProt Q01094). As to the kind of experiment: Induction of E2F1 degradation in human NCI-H460 cells at 0.1 uM after 12 to 24 hrs by Western blotting analysis. The class given is cell-based. Summed up: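 Each cell line (16-HBE, 95D, L78, H1975, H460) treated with 0.1 μM largazole for indicated times. Lysates Western blotted for E2F1.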
In general terms: A western blot detects proteins with antibodies after separation by electrophoresis.

The target is the same in test [4]. Description: Induction of E2F1 degradation in human A549 cells at 0.1 uM after 12 hrs by Western blotting analysis in presence of proteasome inhibitor MG-132. The class given is cell-based. An outline of the steps: (§1)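 A549 cells pretreated 2 h with bortezomib (100 nM) or MG-132 (10 μM), then given largazole 0.1 μM for a further 12 h. Lysates Western blotted for E2F1.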

Test [5] has as its target T1, Retinoblastoma-associated protein (Homo sapiens) (UniProt P06400).
T1 sequence (whole entry): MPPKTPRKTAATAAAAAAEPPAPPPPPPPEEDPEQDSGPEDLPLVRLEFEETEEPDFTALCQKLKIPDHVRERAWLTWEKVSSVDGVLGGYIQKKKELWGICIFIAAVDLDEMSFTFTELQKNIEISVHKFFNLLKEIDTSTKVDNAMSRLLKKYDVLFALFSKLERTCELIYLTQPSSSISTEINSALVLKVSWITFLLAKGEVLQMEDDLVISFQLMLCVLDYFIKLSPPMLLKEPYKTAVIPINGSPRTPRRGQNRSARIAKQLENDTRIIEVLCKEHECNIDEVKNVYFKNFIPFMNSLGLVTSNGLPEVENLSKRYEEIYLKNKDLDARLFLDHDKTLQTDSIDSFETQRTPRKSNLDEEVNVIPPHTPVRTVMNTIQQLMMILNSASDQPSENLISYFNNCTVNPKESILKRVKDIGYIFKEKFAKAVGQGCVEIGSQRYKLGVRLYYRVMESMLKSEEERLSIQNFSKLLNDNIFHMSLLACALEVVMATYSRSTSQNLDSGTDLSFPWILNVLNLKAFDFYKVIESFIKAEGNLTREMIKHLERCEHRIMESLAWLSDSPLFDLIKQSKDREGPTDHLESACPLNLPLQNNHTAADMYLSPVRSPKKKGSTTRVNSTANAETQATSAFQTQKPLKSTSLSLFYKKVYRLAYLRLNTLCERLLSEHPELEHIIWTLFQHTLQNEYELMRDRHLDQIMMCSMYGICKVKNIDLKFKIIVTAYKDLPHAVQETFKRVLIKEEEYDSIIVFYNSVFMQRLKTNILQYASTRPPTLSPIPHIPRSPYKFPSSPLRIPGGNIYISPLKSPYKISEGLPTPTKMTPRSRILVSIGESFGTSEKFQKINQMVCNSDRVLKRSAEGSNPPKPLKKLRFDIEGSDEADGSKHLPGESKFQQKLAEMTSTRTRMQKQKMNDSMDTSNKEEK
Description: Dephosphorylation of Rb in human A549 cells at 0.1 uM after 6 to 12 hrs by Western blotting analysis. Format: cell-based.

Test [6] has as its system A549. Description: Cell cycle arrest in human A549 cells assessed as accumulation at G1 phase at 0.06 uM after 24 hrs by propidium iodide staining-based flow cytometric analysis (reference value: 48.3%). The class given is functional.
For test [7], the system named is A549. As to the kind of experiment: Upregulation of p21 protein expression in human A549 cells at 0.1 uM after 6 hrs by Western blotting analysis. The class given is functional, cell-based. Summed up: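 A549 cells exposed to 0.1 μM over a time course, then lysed and Western blotted for G1 regulators including p21 and p27.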
The target in test [8] is Transcription factor E2F1 (Homo sapiens) (UniProt Q01094). Description: Inhibition of E2F1 in human A549 cells assessed as downregulation of PCNA gene expression at 0.1 uM after 6 to 36 hrs by RT-PCR analysis. The class given is cell-based. An outline of the steps: (§2)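 A549 cells given 0.1 μM over a time course. RNA extracted and RT-PCR run with gene-specific primers. Bands quantified by densitometry and normalized to GAPDH.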

For test [9] the target is unchanged. As to the kind of experiment: Inhibition of E2F1 in human A549 cells assessed as downregulation of DHFR gene expression at 0.1 uM after 6 to 36 hrs by RT-PCR analysis. The class given is cell-based. An outline of the steps: as §2
The test system of test [10] is A549. Description: Downregulation of E2F1 in human A549 cell cytoplasm at 0.1 uM after 6 to 24 hrs by Western blotting analysis. The class given is functional, cell-based. An outline of the steps: (§3)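 A549 cells exposed to 0.1 μM largazole for indicated times. Cytoplasmic and nuclear fractions separated, then Western blotted for E2F1.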
The test system of test [11] is NCI-H460. Description: Cell cycle arrest in human NCI-H460 cells assessed as accumulation at G1 phase at 0.06 uM after 24 hrs by propidium iodide staining-based flow cytometric analysis (reference value: 58.9%). Format: functional.
The nature of test [12]: Cytotoxicity against human GLC82 cells after 48 hrs by CCK-8 assay. The class given is functional, cell-based. As to conditions: GLC82, 48 h. An outline of the steps: (§4)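 Cells treated with a range of largazole concentrations for 48 h. Proliferation read by CCK-8 assay; IC50 derived from the concentration series.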
The next test deals with NCI-H1975. Description: Cytotoxicity against human NCI-H1975 cells after 48 hrs by CCK-8 assay. Format: functional, cell-based. The settings on record: NCI-H1975, 48 h. Summed up:
as §4

For test [13], the system named is A549. As to the kind of experiment: Cell cycle arrest in human A549 cells assessed as accumulation at S phase at 0.06 uM after 24 hrs by propidium iodide staining-based flow cytometric analysis (reference value: 48%). The class given is functional.
In test [14] the test system is A549. Description: Downregulation of p21 protein expression in human A549 cells at 0.1 uM after 1 hr by Western blotting analysis in presence of protein synthesis inhibitor cycloheximide. The class given is functional, cell-based.
The test system of test [15] is A549. As to the kind of experiment: Downregulation of p21 protein expression in human A549 cells at 0.1 uM after 4 hrs by Western blotting analysis in presence of protein synthesis inhibitor cycloheximide. The class given is functional, cell-based.
For test [16], the system named is A549. As to the kind of experiment: Downregulation of E2F1 protein expression in human A549 cells after 12 hrs by Western blotting analysis. The class given is functional, cell-based. Summed up: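 A549 cells treated with 0.1 μM largazole over a time course, or with a range of concentrations for 12 h. Lysates Western blotted for E2F1.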
In test [17] the test system is A549. Description: Cell cycle arrest in human A549 cells assessed as accumulation at G2 phase at 0.06 uM after 24 hrs by propidium iodide staining-based flow cytometric analysis (reference value: 3.7%). The class given is functional.
The test system of test [18] is A549. As to the kind of experiment: Downregulation of E2F1 in human A549 cell nucleus at 0.1 uM after 6 to 24 hrs by Western blotting analysis. The class given is functional, cell-based. An outline of the steps:
as §3

Test [19] deals with A549. As to the kind of experiment: Induction of apoptosis in human A549 cells assessed as increase in cleaved caspase-9 level at 0.1 uM after 48 hrs by Western blotting analysis. Format: functional, cell-based. Summed up: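 A549 cells exposed to 0.1 μM for a time course, then lysed and Western blotted. Read-outs are pro- and cleaved caspase-9, pro- and active caspase-3, and cleaved PARP.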

The nature of test [20]: Cytotoxicity against human 95-D cells after 48 hrs by CCK-8 assay. Format: functional, cell-based. An outline of the steps: as §4
For test [21], the target named is Transcription factor E2F1 (Homo sapiens) (UniProt Q01094). Description: Induction of E2F1 degradation in human A549 cells at 0.1 uM after 12 hrs by Western blotting analysis in presence of proteasome inhibitor bortezomib. The class given is cell-based. Summed up:
as §1

Calls of active or inactive are those of the source. No cut-off for these calls is given here.

Chain of Transcription factor E2F1 (Homo sapiens) (Q01094 whole entry): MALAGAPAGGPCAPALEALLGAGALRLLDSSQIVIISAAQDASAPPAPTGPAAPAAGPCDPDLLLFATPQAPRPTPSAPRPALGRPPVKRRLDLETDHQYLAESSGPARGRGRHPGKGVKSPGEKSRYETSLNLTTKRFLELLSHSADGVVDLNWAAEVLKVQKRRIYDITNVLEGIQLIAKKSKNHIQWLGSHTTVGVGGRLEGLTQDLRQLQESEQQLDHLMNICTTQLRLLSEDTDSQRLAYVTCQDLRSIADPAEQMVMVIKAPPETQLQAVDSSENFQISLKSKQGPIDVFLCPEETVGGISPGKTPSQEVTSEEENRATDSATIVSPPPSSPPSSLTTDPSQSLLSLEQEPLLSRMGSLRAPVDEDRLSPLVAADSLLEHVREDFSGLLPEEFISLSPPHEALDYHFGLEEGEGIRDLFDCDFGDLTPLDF

With `CCCCCCCC(=O)SCC/C=C/[C@@H]1CC(=O)NCc2nc(cs2)C2=N[C@@](C)(CS2)C(=O)N[C@@H](C(C)C)C(=O)O1` [LARGAZOLE], the “growth inhibition (GI)” value with NCI-H460 [1] was “Active”. Further, the Activity in the test with NCI-H460 [2] was 10.6%; with A549 [6], 90.4%; with NCI-H460 [11], 78.8%; in the test on A549 [13], 6.5%; in the test on A549 [16], “Dose-dependent effect”; with A549 [17] it was 3.1%. The result (in test [3]; in test [5]; with A549 [7]; with A549 [10]; in the test on A549 [15]; with A549 [18]) was Active. Also, the outcome in the test with A549 [19] was Active. Moreover, the outcome (in test [4]; with A549 [14]; in [21]) was inactive. In addition, the inhibition entry in [8] and in [9] was “Active” throughout. Moreover, the IC50 in [12] came to 190 nM; with NCI-H1975, 83 nM; in [20], 420 nM.
